Holding throughout (type): functional
Assay [1] has as its system Mus musculus. The assay can be described thus: Percent increase in median life span of BDF1 mice with B-16 melanoma at dose 3.00 mg/kg administered intraperitoneally. The following applies: BDF1, B16, ip, route intraperitoneal. The gist of the method: (§1)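 BDF1 mice were implanted ip with a homogenate from 0.05 g of B-16 melanoma. Ip dosing ran on days 1-9, starting 24 h after implant, in dose-response studies following NCI protocols. The read-out was percent increase in life span (ILS). T/C ≥125% was taken as significant.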

For assay [2], the species on record is Mus musculus. In words: Anticancer activity measured as the number of survivors of the total treated mice with P-388 leukemia at 30 days. The gist of the method:
(§2)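 BDF1 or CDF1 mice given 10^6 ascitic P-388 leukemia cells ip, then treated ip on days 1, 5 and 9. Cures are survivors over total treated at 30 days.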

In assay [3] the test system is Mus musculus. The assay can be described thus: Percent increase in median life span of BDF1 mice with P-388 leukemia at dose 6.25 mg/kg administered intraperitoneally. Conditions: BDF1, P388, ip, route intraperitoneal.
For assay [4], the species on record is Mus musculus. The assay can be described thus: Number of survivors of the total treated mice with B-16 melanoma, at 60 days. Put shortly:
(§3)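 BDF1 mice were implanted ip with a homogenate from 0.05 g of B-16 melanoma and dosed ip on days 1-9. Cures are survivors over total at 60 days.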

Assay [5] deals with Mus musculus. In words: Percent increase in median life span of BDF1 mice with B-16 melanoma at dose 6.25 mg/kg administered intraperitoneally. The following applies: BDF1, B16, ip, route intraperitoneal. Put shortly:
as §1

Assay [6] is filed under the species Mus musculus. The assay can be described thus: Cures is the number of survivors of the total treated mice (10) with B-16 melanoma, at 60 days. The gist of the method:
as §3

The subject of assay [7] is Mus musculus. The assay can be described thus: Percent increase in median life span of BDF1 mice with P-388 leukemia at dose 3.1 mg/kg administered intraperitoneally. Conditions: BDF1, P388, ip, route intraperitoneal.
Assay [8] deals with Mus musculus. In words: Percent increase in median life span of BDF1 mice with P-388 leukemia at dose 6.25 mg/kg administered intraperitoneally; range 125-145%; 1, 5, 9 days of ip treatment relative to tumor inoculation. Conditions: BDF1, P388, ip, 216 h, route intraperitoneal. Put shortly: (§4)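 BDF1 or CDF1 mice given 10^6 ascitic leukemia cells ip, then dosed ip on days 1, 5 and 9. Read-out is percent increase in life span versus untreated controls. Cures were scored as survivors/total at 30 days; when cures reached 50% or more, the run was extended until a specific ILS could be calculated. T/C ≥125% counted as significant.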

The species named for assay [9] is Mus musculus. The assay can be described thus: Cures is the number of survivors of the total treated mice (10) with B-16 melanoma, at 60 days. Put shortly: as §3
For assay [10], the species on record is Mus musculus. In words: Cures is the number of survivors of the total treated mice (10) with Colon 26, at 60 days.
For assay [11], the species on record is Mus musculus. In words: Cures is the number of survivors of the total treated mice (12) with P-388 leukemia, at 30 days. Put shortly:
as §2

Assay [12] deals with Mus musculus. In words: Percent increase in median life span of BDF1 mice with Colon 26 at dose 12.5 mg/kg administered intraperitoneally; 1, 5, 9 days of ip treatment relative to tumor inoculation. Conditions: BDF1, Colon 26, ip, 216 h, route intraperitoneal.
The subject of assay [13] is Mus musculus. The assay can be described thus: Percent increase in median life span of BDF1 mice with advanced B-16 melanoma at dose 6.2 mg/kg administered intraperitoneally; 5, 9, 13 days of ip treatment relative to tumor inoculation. Conditions: B16, ip, 312 h, route intraperitoneal.
The species entered for assay [14] is Mus musculus. The assay can be described thus: Cures is the number of survivors of the total treated mice (5) with L-1210 leukemia, at 30 days.
Assay [15] is filed under the species Mus musculus. In words: Cures is the number of survivors of the total treated mice (10) with advanced B-16 melanoma, at 30 days.
For assay [16], the system named is Mus musculus. The assay can be described thus: Percent increase in median life span of BDF1 mice with L-1210 leukemia at dose 6.2 mg/kg administered intraperitoneally; 1, 5, 9 days of ip treatment relative to tumor inoculation. The following applies: BDF1, L1210, ip, 216 h, route intraperitoneal. Put shortly:
as §4

The subject of assay [17] is Mus musculus. The assay can be described thus: Percent increase in median life span of BDF1 mice with B-16 melanoma at dose 6.25 mg/kg administered intraperitoneally; 1-9 days of ip treatment relative to tumor inoculation. Conditions: BDF1, B16, ip, route intraperitoneal. The gist of the method:
as §1

Assay [18] deals with Mus musculus. The assay can be described thus: Percent increase in median life span of BDF1 mice with P-388 leukemia at dose 18.8 mg/kg administered intraperitoneally. The following applies: BDF1, P388, ip, route intraperitoneal.

A value given as a limit tells only on which side of the number the result lay.

In ChEMBL document CHEMBL1122207, “Antitumor agents. 2. Bisguanylhydrazones of anthracene-9,10-dicarboxaldehydes” (1982) one finds ILS and Cures data, which are given here for four molecules.

For orientation: ILS means how much longer treated animals lived than controls. A higher ILS goes with a large benefit in survival. Regarding `Br.Br.CN(C)CC/N=C(\S)N/N=C/c1c2ccccc2c(/C=N/N/C(S)=N/CCN(C)C)c2ccccc12`, the ILS at 3 mg/kg in the assay with Mus musculus [1] was 47%. Besides, the Cures in the assay listed under Mus musculus [2] and in the assay filed under Mus musculus [4] was 0 in each case. This molecule also yielded an ILS at 6.25 mg/kg in the assay with Mus musculus [3] of 106%.
`CCc1ccc2c(/C=N/NC3=NCCN3)c3ccccc3c(/C=N/NC3=NCCN3)c2c1.Cl.Cl` returned an ILS at 6.25 mg/kg in the assay with Mus musculus [5] of 97%. Moreover, the Cures in the assay filed under Mus musculus [6] stood at 1; in the assay listed under Mus musculus [2], 0. The molecule further showed an increase in life span (ILS) at 3.1 mg/kg with Mus musculus [7] of 64%.
Consider `Cc1ccc2c(/C=N/NC3=NCCN3)c3ccccc3c(/C=N/NC3=NCCN3)c2c1.Cl.Cl`, for which the ILS at 6.25 mg/kg with Mus musculus [8] worked out at 145%; in the assay with Mus musculus [17], 172%. In addition, the Cures is on record as 4 in the assay filed under Mus musculus [9]; 0 in the assay filed under Mus musculus [10]; 1 in the assay listed under Mus musculus [11]; 0 in the assay filed under Mus musculus [14]; 3 in the assay filed under Mus musculus [15]. Also, in the assay with Mus musculus [12], the ILS at 12.5 mg/kg is at least 63%. Besides, the ILS at 6.2 mg/kg with Mus musculus [13] came to 35%; in the assay with Mus musculus [16], 42%.
On to `Cc1ccc(C)c2c(/C=N/NC3=NCCN3)c3ccccc3c(/C=N/NC3=NCCN3)c12.Cl.Cl`, for which the Cures in the assay filed under Mus musculus [2] and in the assay filed under Mus musculus [4] was 0 in each case. Moreover, the increase in lifespan (ILS) at 18.8 mg/kg in the assay on Mus musculus [18] turned out to be 57%.
